An excerpt weighted towards active compounds, which were near 4.3% of everything screened.
Rin1-Abl PPI inh: human Rin1-Abl interaction inhibition; P00519+Q13671; TR-FRET Rin1/Abl binding, biochemical; inhibition, % at 7.35 µM; hit rate 0.4% among 360,000; AID 588664; in the data active = inhibition above about 5%, passing the limit was not always enough
PREPL inh: human PREPL enzyme inhibition | Q4J6C6 | recombinant PREPL, fluorescence polarization activity-based probe | inhibition, % at 5.96 µM | hit rate 0.68% among 320,000; in the data active = inhibition above about 43%
SUMO HTRF inh: inhibitors of human SUMOylation (UBC9); hit rate 0.36% among 290,000; HTRF SUMOylation assay, SAE1/SAE2 + UBC9, in vitro; inhibition, % at 35 µM; P63279; in the data active = inhibition above about 50%, passing the limit was not always enough; inconclusive = no clear call, values can overlap the other calls
Target sequence (P63279 whole entry, looked up): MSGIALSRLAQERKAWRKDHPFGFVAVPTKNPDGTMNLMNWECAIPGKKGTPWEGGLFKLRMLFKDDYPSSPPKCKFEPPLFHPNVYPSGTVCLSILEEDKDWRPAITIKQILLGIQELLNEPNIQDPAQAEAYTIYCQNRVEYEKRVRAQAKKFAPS
RBBP9 inh: blocks human serine hydrolase RBBP9; hit rate 0.2% among 220,000; inhibition, % at 7.94 µM; AID 1515; recombinant RBBP9, FP-Rh probe fluorescence polarization; O75884;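 active = inhibition above the campaign mean of all tested compounds plus 3 SD, cut at about 14% in these data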
Target sequence (O75884 whole entry, looked up): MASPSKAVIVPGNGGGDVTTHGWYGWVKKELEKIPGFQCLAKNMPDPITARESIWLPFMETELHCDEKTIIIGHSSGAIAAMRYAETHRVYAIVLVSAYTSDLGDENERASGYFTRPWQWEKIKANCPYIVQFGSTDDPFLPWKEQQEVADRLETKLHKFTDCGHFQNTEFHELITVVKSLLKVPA
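System: RBBP9 protein / Quantity: 2.5 µM RBBP9 dispensing solution, before mixing / Also added: Serine-hydrolase probe FP-Rh, 375 nM pre-mixing / Dosing: 7.94 µM single dose, 0.794% DMSO / Timing: enzyme-compound preincubation 30 min, then probe labeling 45 min, 25 °C / Signal: FP readout at 525/598 nm / Controls: DMSO-treated enzyme wells and wells lacking RBBP9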
ALR inh: human ALR oxidase inhibition via reduced H2O2 | P55789 | purified ALR, DTT oxidation, H2O2 HRP-luminol luminescence | inhibition, % (no concentration beside the values) | hit rate 3.8% among 290,000;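 active = mean replicate inhibition above about 79%, with every replicate also reaching it, limit read from the data; inconclusive = only one of the two criteria met; inactive = mean below limit and not every replicate reaching it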
Target sequence (P55789 whole entry, looked up): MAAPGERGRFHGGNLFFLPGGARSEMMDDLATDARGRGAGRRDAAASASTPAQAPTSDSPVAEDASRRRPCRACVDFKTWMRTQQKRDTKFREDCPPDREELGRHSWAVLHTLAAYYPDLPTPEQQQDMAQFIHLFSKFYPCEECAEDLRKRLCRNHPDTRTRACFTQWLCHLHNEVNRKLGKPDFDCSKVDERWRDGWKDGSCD
UBC13 polyUb: blocks human UBC13 polyubiquitin chain formation; P61088; TR-FRET; inhibition, % at 20 µM; hit rate 0.47% among 330,000; in the data active = inhibition above about 45%, passing the limit was not always enough; inconclusive = no clear call, values can overlap the other calls
Target sequence (P61088 whole entry, looked up): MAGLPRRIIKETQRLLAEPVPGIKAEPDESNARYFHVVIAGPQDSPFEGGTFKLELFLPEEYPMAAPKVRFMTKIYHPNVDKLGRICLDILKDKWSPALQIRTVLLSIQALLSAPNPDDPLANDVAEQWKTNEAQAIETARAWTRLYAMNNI
Each line names hits and unclear results; the compound was inactive in the other large screens.

Cc1ccc(O)c(NC(=O)CSc2n[nH]c(-c3ccccc3)n2)c1	none (no result: RBBP9 inh)
Cc1nn(C2CCCCC2)c(N)c1-c1ccccc1	ALR inh 97
COc1cccc(-c2cc(C(F)(F)F)n3nc(N)nc3n2)c1	ALR inh 95
COc1ccc(/C=N/NC(=O)c2cc(C34CC5CC(CC(C5)C3)C4)[nH]n2)cc1O	none
O=C(NCCSc1c[nH]c2ccccc12)c1c(F)cccc1F	none (no result: ALR inh)
CCN(CC(=O)NCc1cccs1)C(=O)/C=C/c1cc(OC)c(OC)c(OC)c1	none (no result: PREPL inh, SUMO HTRF inh, RBBP9 inh, ALR inh)
O=C(NC(=S)NCc1ccccc1)c1ccccc1F	none
CCc1cccc(C)c1N1C(=O)CC(C)(C)CC1=O	none
CCn1c(CCC(=O)N(C)CC(=O)Nc2cccc(F)c2)nc2cc(S(=O)(=O)N(C)C)ccc21	none (no result: SUMO HTRF inh, RBBP9 inh)
Cc1cccc(-n2c(SCC(=O)NCc3ccco3)nnc2-c2ccco2)c1	none (no result: SUMO HTRF inh)
COc1cccc(-c2ccnc3[nH]n(-c4ccccc4)c(=O)c23)c1	none (no result: RBBP9 inh)
CCNc1nc(NCC)n2c(SCC(=O)Nc3ccc(CC)cc3)nnc2n1	ALR inh 99 (no result: SUMO HTRF inh, RBBP9 inh)
CCc1nc(SCC(=O)c2ccc(C)c(C)c2)n[nH]1	ALR inh 93
NNC(=O)CNC(c1ccccc1)c1cc(Br)ccc1N (centres undefined)	none
CCN(CC)c1ccc2cc(C#N)c(=O)oc2c1	none
COCC(C)OC(=O)/C(C#N)=C\c1coc2ccc(C)cc2c1=O (centres undefined)	ALR inh 96.3 (no result: UBC13 polyUb)
Cc1ccc(NC(=O)CN2C(=O)NC3(CCCc4ccccc43)C2=O)c([N+](=O)[O-])c1 (centres undefined)	none (no result: RBBP9 inh)
COc1ccc(C(=O)NC=C2C(=O)OC(C)(C)OC2=O)cc1	none
CN(C)CCCNCCCNC(=O)/C(=N\O)c1ccccc1	none
N#Cc1c2ccc(OCC(N)=O)cc2n2ccccc12	SUMO HTRF inh 62
C(=C1/CCCC2=C1Nc1ncnn1C2c1ccccc1)/c1ccccc1 (centres undefined)	ALR inh 91 (no result: Rin1-Abl PPI inh)
Clc1ccc(CSc2ncnc3c2ncn3C2CCCCO2)cc1 (centres undefined)	none (no result: PREPL inh, SUMO HTRF inh, RBBP9 inh, ALR inh, UBC13 polyUb)
CCc1cccc(NC(=O)CS(=O)Cc2nc(-c3ccc(C)cc3)oc2C)c1 (centres undefined)	ALR inh 99
CC(=O)N1CCN(c2ccc(S(=O)(=O)N3CCCCC3)cc2[N+](=O)[O-])CC1	none (no result: SUMO HTRF inh, RBBP9 inh)
S=c1[nH]nc(-c2ccco2)n1/N=C/C=C/c1ccco1	none
CN(C)c1ccc(NC(=S)c2ccccn2)cc1	ALR inh 98 (no result: UBC13 polyUb)
Cc1nc2c(C(=O)NCCc3ccccc3Cl)c[nH]n2c(=O)c1Cl	ALR inh 99
CCOc1c(Br)cc(C(=O)N2CCCN(C)CC2)cc1OC	none (no result: RBBP9 inh)
COc1cc(OC)cc(C(=O)N2CCC(N3CCN(c4ccccc4)CC3)CC2)c1	ALR inh 82
CCn1c(N)c(C(=O)NCC2CCCO2)sc1=S (centres undefined)	ALR inh 99
COc1ccc(Cn2c(SCC#N)nc3ccc(N4CCOCC4)cc3c2=O)cc1	PREPL inh 71
Cc1ccc(NC(=O)CSCC(=O)NCc2ccco2)cc1	none (no result: SUMO HTRF inh, RBBP9 inh)
S=c1[nH]nc(COc2ccccc2)n1/N=C/C=C/c1ccco1	ALR inh 97
O=C(NCCN1CCCc2ccccc21)C1CCC(=O)N(CCc2ccccc2)C1 (centres undefined)	ALR inh 86 (no result: RBBP9 inh)
CCOc1cc(/C=C(\C#N)c2nc3ccccc3[nH]2)ccc1OC(C)C(=O)O (centres undefined)	ALR inh 98.0 (no result: RBBP9 inh)
CCOC(=O)C1C(=O)NC(c2ccccc2)=NC1c1ccc(F)cc1 (centres undefined)	ALR inh 98
CCCSc1nc(N)c2c3c(sc2n1)CN(C)CC3	none
O=C(O)c1ccc(N/N=C/c2ccc(-c3cc(Cl)ccc3Cl)o2)cc1	none
CC(C)(C)c1ccc(/C=N/Nc2ccc(C(=O)O)cc2)cc1	none (no result: ALR inh)
CCCN(CCC)CCCNS(=O)(=O)c1ccc2c(c1)oc(=O)n2C	none
Cc1cccc(C)c1NC(=O)COC(=O)c1c2c(nc3ccccc13)/C(=C\c1ccc3c(c1)OCO3)CCC2	PREPL inh 71 (no result: UBC13 polyUb)
CC[C@H](C)[C@@H](C(=O)NCCCCCCCCCCC(=O)N1CCN(C(=O)OC(C)(C)C)CC1)n1cc(CCCCN=C(NC(=O)OC(C)(C)C)NC(=O)OC(C)(C)C)nn1	UBC13 polyUb 70.9 (no result: Rin1-Abl PPI inh, SUMO HTRF inh, RBBP9 inh)
CC(C)Oc1ccc(S(=O)(=O)N2CCOCC2)cc1NC(=O)CC1CC2CCC1C2 (centres undefined)	none (no result: PREPL inh, SUMO HTRF inh, RBBP9 inh, ALR inh, UBC13 polyUb)
Cc1cc(SCC(=O)c2ccc3c(c2)OCO3)nc2ccccc12	none
Cc1c(NC(=O)OCCNC(=O)COc2ccc(Cl)cc2Cl)sc(=S)n1C	ALR inh 97.5
Cc1ccc(OCC(=O)Nc2cccc(O)c2)cc1C	ALR inh 98
Cc1nc(SCC(=O)c2cccc([N+](=O)[O-])c2)n[nH]1	none (no result: ALR inh)
COc1cc(/C=N\NC(=O)C2CC3C=CC2C3)ccc1O (centres undefined)	ALR inh 100
CCN(CC)c1ccc2c(C)c(Cl)c(=O)oc2c1	none
O=C(Nc1cc(C(F)(F)F)ccc1N1CCCC1)c1cccnc1	none
COc1ccc(C(=O)/C=C/c2cccc(OCc3ccccc3)c2)cc1CSCC(=O)O	none (no result: RBBP9 inh)
O=C(CSc1nc(=O)n(CCCN2CCOCC2)c2c1CCCC2)Nc1cccc(F)c1	ALR inh inconclusive (no result: SUMO HTRF inh, RBBP9 inh)
O=C(CCSc1ccc(Cl)cc1)NCc1ccccn1	none
O=C(CSc1nnc(Cc2ccccc2)n1-c1ccccc1)NNC(=O)Cc1ccccc1	ALR inh 98
NC(=O)c1ccc(N2CCN(c3ccc(O)cc3)CC2)c([N+](=O)[O-])c1	ALR inh 99
CCC(=O)N(C)CCc1cc2c(c(OC)c1/C=N/Nc1ccc(C(=O)O)cc1)OCO2	ALR inh 98.7
Cc1ccc2c(c1)N(CCCC(=O)NCCCN1CCCCC1)C(=O)CO2	none (no result: RBBP9 inh)
COc1cccc(N2CCN(C(=S)NCc3ccco3)CC2)c1	ALR inh 87.2
O=C(c1cc(-c2ccc(O)cc2)on1)N1CCCCCC1	ALR inh 99 (no result: RBBP9 inh)
CCn1c(=O)n(CC)c2cc(N3CCCC3)c(NC(=O)c3ccc(C)cc3)cc21	ALR inh 99 (no result: RBBP9 inh)
Cc1oc(-c2cccc(Cl)c2)nc1CS(=O)(=O)CC(=O)NCCN1CCOCC1	ALR inh 95.4 (no result: RBBP9 inh)
CCSCc1nnc(SCC(=O)Nc2cccc(SC)c2)n1C	ALR inh 98.3
COc1ccccc1CNc1ncc(-c2ccccc2)n1C	none (no result: PREPL inh, RBBP9 inh, ALR inh)
CCc1nc(N[C@@H](Cc2c[nH]c3ccccc23)C(=O)O)c2oc3ccccc3c2n1	ALR inh 89
COc1ccccc1NC(=S)NNC(=O)c1cc(C)nn1C	ALR inh inconclusive
